Assay outcomes from PubChem BioAssay.
STAT1 inh – STAT1 signaling inhibition; actives 0.35% (n = 200,000); inhibition, % at 5.5 µM; NIH 3T3 STAT1-luciferase reporter, IFN-gamma, luminescence;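 active = inhibition above a set limit, the mean inhibition across all tested compounds plus 3 SD, cut at about 34% in these data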
NF-kB expr up – NF-kB expression increase, human neuronal cells. NF-kB reporter expression; active compounds read high. actives 1.6% (n = 190,000). AID 1239. fold change at 12.5 µM; in the data active = fold change above about 3.3
STAT3 activator – activators of IL-6 induced STAT3 signaling; activation (% of control), % at 5.6 µM; U3A cells, IL-6 STAT3-luciferase reporter, luminescence; 100% = signal with IL-6 EC80 alone; actives 0.91% (n = 190,000); AID 871;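 active = activation above the screen-wide mean of compound activation plus 3 SD, cut at about 130% in these data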
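Material: human STAT1-deficient U3A cells with stable STAT3-luciferase reporter / Probe or stimulus: IL-6 stimulus at 33 ng/mL final / Schedule: 1 h compound pre-exposure, 6 h IL-6 stimulation, 37 °C / Technique: luminescence / Read-out basis: percent of IL-6-only median luminescence / Control set: IL-6-only high control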
STAT3 inh – reduces IL-6 driven STAT3 reporter signal. U3A cells, IL-6 STAT3-luciferase reporter, luminescence; host cell line lacks STAT1. inhibition, % at 5.5 µM. actives 0.89% (n = 190,000). AID 862;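 active = inhibition above the mean inhibition across all screened compounds plus 3 SD, cut at about 44% in these data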
STAT1 activator – increases IFN-gamma driven STAT1 reporter signal; NIH 3T3 STAT1-luciferase reporter, luminescence; 100% = IFN-gamma alone, no compound; activation (% of control), % at 5.5 µM; actives 2.6% (n = 200,000); AID 932;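 active = activation above the screen-wide mean activation plus 3 SD, cut at about 130% in these data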
APP 5'UTR act – APP 5'UTR luciferase reporter activation; activation, % at 2 µM; actives 1% (n = 190,000); SH-SY5Y APP 5'UTR luciferase reporter, luminescence; zero percent = DMSO vehicle wells; AID 1276;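 active = activation above a set limit, based on mean plus 3 SD of controls, cut at about 140% in these data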
STAT1 act conf – STAT1 activation, confirmation assay. shares compounds with STAT1 activator. actives 97% (n = 1,200). NIH 3T3 STAT1-luciferase reporter, IFN-gamma potentiation, luminescence; 100% = IFN-gamma EC80 alone, no compound. activation (% of control), % at 5.7 µM;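 active = activation above a set limit carried over from the earlier primary STAT1 screen, cut at about 140% in these data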
NFkB act STAT1ct – counter-screen for STAT1 activators: NF-kappaB activation. activation (% of control), % at 5.7 µM. actives 43% (n = 1,200). HEK293T NF-kB luciferase reporter, TNF-alpha stimulated, luminescence; 100% = TNF-alpha with vehicle only. shares compounds with STAT1 activator;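 active = activation above the mean of solvent-only control wells plus 3 SD, set per campaign, cut at about 130% in these data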;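 note: TNF-alpha given at a submaximal dose yielding about 80% of full reporter signal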
STAT3 act 2 – activates human STAT3, counter-screen to STAT1 activators | U3A cells STAT3-luciferase reporter, IL-6, luminescence; cells lack STAT1; 100 = IL-6 alone, no compound effect | activation (% of control), % at 5.7 µM | shares compounds with STAT1 activator | actives 46% (n = 1,200);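 active = activation above the solvent-only control well mean plus 3 SD, set per plate batch, cut at about 110% in these data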;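 note: higher means more STAT3 reporter activation so hits are non-selective activators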
Of the large screens only hits and unclear results are named; the others gave an inactive call (follow-up assays come after a bar, where shown). In the library only some 5.1% were active in any assay of this set; here they are far more common.

CCNc1ccc(S(=O)(=O)N(C)C)cc1NCC(=O)Nc1ccccc1Cl	none
Cn1cccc1/C=C1\CCC/C(=C\c2cccn2C)C1=O	NF-kB expr up 6, STAT1 activator 152, APP 5'UTR act 143 | STAT1 act conf 228 | NFkB act STAT1ct 155 | STAT3 act 2 inactive
O=c1/c(=C\c2cccn2-c2ccccc2)sc2nc3ccccc3n12	none
Cc1ccccc1OCCn1cnc2cc([N+](=O)[O-])ccc2c1=O	none
COc1cnn(-c2ccc(C)cc2)c(=O)c1Br	none
Cn1c(/C=C/c2ccc([N+](=O)[O-])o2)nc2ccccc2c1=O	STAT1 activator 212.1 | STAT1 act conf inactive | NFkB act STAT1ct 134.1 | STAT3 act 2 inactive
CCN(CC)c1ccc(/C=N/NC(=O)Nc2ccccc2)cc1	STAT1 activator 161.7 (no result: NF-kB expr up) | STAT1 act conf 173.2 | NFkB act STAT1ct 134.5 | STAT3 act 2 122.5
Cc1ccc(C(=O)c2sc3nsc(C)c3c2N)cc1	NF-kB expr up 6.3, STAT1 activator 154, APP 5'UTR act 198 | STAT1 act conf 239 | NFkB act STAT1ct 145 | STAT3 act 2 114
CNc1oc(/C=C/c2ccccc2)nc1C#N	NF-kB expr up 5.3, STAT1 activator 154 | STAT1 act conf 167 | NFkB act STAT1ct 136 | STAT3 act 2 inactive
COc1ccc(-c2cc(C(=O)O)c(C)o2)cc1OC	STAT1 activator 152 | STAT1 act conf 218 | NFkB act STAT1ct inactive | STAT3 act 2 112
Cc1cccc(C2c3[nH]c4ccccc4c3CCN2C(=O)c2cc(C(C)C)nc(N)n2)n1 (stereo unspecified)	none
COCCNc1nnc(SC(C)C(=O)Nc2ccc(-c3nc4ccc(C)cc4s3)cc2)s1 (stereo unspecified)	NF-kB expr up 4.5, STAT1 activator 160 | STAT1 act conf 200 | NFkB act STAT1ct inactive | STAT3 act 2 inactive
CCCc1cc(C(=O)NCc2ccc(OC)cc2)no1	none
COc1ccc(NC(=O)COC(=O)/C=C/c2cnc3ccccc3n2)cc1	none
Fc1cccc(Cl)c1/C=N/n1c(-c2cccnc2)n[nH]c1=S	none
O=C(/C=C/c1cccc(F)c1)Nc1nccs1	NF-kB expr up 3.6, STAT1 activator 151 | STAT1 act conf 175 | NFkB act STAT1ct 137 | STAT3 act 2 112
C=CCSc1nnc2c(n1)[nH]c1c(C)cccc12	STAT1 activator 154 | STAT1 act conf 176 | NFkB act STAT1ct inactive | STAT3 act 2 inactive
COCCNc1nc(-c2cc3ccccc3o2)cs1	NF-kB expr up 8.1, STAT1 activator 194, APP 5'UTR act 180 | STAT1 act conf 230 | NFkB act STAT1ct inactive | STAT3 act 2 inactive
O/N=C/c1ccc(OCc2ccccc2)c(Cl)c1	NF-kB expr up 5.38, STAT1 activator 162.3 | STAT1 act conf 203.1 | NFkB act STAT1ct 134.0 | STAT3 act 2 119.3
O=c1cc(-c2ccc(O)cc2)oc2ccccc12	STAT1 activator 154 | STAT1 act conf 154 | NFkB act STAT1ct inactive | STAT3 act 2 125
Cc1c(Br)c([N+](=O)[O-])nn1CC(=O)c1ccccc1	none
Cc1ccc(-c2cc(N)n(-c3ccc(F)cc3)n2)cc1	STAT1 activator 155.3 | STAT1 act conf 141.5 | NFkB act STAT1ct inactive | STAT3 act 2 inactive
O=C(CSCc1ccc([N+](=O)[O-])cc1)Nc1ccccc1C(=O)O	none
Cc1ccc(NC(=O)Nc2ccc3c(c2)nc(C)n3C)cc1C	NF-kB expr up 4.8, STAT1 activator 171 | STAT1 act conf 194 | NFkB act STAT1ct 137 | STAT3 act 2 inactive
O=S1(=O)N=C(Nc2nc3c(s2)CCCC3)c2ccccc21	NF-kB expr up 6.2, STAT1 activator 152 | STAT1 act conf 194 | NFkB act STAT1ct inactive | STAT3 act 2 126
C/C(O)=C(/C#N)c1nc2ccccc2[nH]1	none (no result: APP 5'UTR act)
COc1ccccc1Nc1nc(-c2cccs2)cs1	NF-kB expr up 5.7, STAT1 activator 171 | STAT1 act conf 203 | NFkB act STAT1ct 143 | STAT3 act 2 165
Brc1ccccc1OCCCn1cnc2ccccc21	NF-kB expr up 6.7, STAT1 activator 158 | STAT1 act conf 186 | NFkB act STAT1ct 138 | STAT3 act 2 inactive
COc1ccc(C2OC(=O)CC2C(=O)NCc2ccc(Cl)cc2)cc1OC (stereo unspecified)	none
CC(C)(C)c1ccc(OCc2nc(-c3ccccn3)no2)c(Br)c1	NF-kB expr up 3.7, STAT1 activator 158, APP 5'UTR act 164 | STAT1 act conf 219 | NFkB act STAT1ct 143 | STAT3 act 2 131
Cc1ccc(S(=O)(=O)Nc2ccc(-c3nc4cc(NS(=O)(=O)c5ccc(C)cc5)ccc4o3)cc2)cc1	none
COC(=O)c1sc(NC(=O)c2cc3c(s2)CCCC3)nc1C	NF-kB expr up 5.7, STAT1 activator 155 | STAT1 act conf 202 | NFkB act STAT1ct inactive | STAT3 act 2 111
COc1ccc(OC)c(-c2csc(N3CCC(c4ccccc4)CC3)n2)c1	none
CC(C)(C)OC(=O)N/N=C\C=C\c1ccc2c(c1)OCO2	STAT1 activator 158 (no result: APP 5'UTR act) | STAT1 act conf 185 | NFkB act STAT1ct inactive | STAT3 act 2 111
COc1ccc(-c2cn3cccc(C)c3n2)cc1Br	NF-kB expr up 4.8, STAT1 activator 172, APP 5'UTR act 137 | STAT1 act conf 191 | NFkB act STAT1ct inactive | STAT3 act 2 inactive
Cn1nccc1C(=O)Oc1ccc(/C=N/NC(=O)c2ccccc2O)cc1	none
Cc1nn(C)c(Cl)c1CN1CCC(CO)(CC2CCCCO2)CC1 (stereo unspecified)	none
N/C(=N\O)C1COc2ccccc2O1 (stereo unspecified)	none
CCCOC(=O)Nc1ccc(N2CCCCC2)cc1	NF-kB expr up 5.1, STAT1 activator 154 | STAT1 act conf 177 | NFkB act STAT1ct inactive | STAT3 act 2 inactive
COc1ccc(CNC(=O)CN(C2CCCCC2)S(C)(=O)=O)cc1	none
O=[N+]([O-])c1cccc(-c2nnc(-c3ccccc3)o2)c1	STAT1 activator 153 | STAT1 act conf 161 | NFkB act STAT1ct inactive | STAT3 act 2 inactive
CCCC(=O)Nc1ccc(Oc2ccc(NC(=O)CCC)cc2)cc1	none
COc1ccccc1C(=O)NNC(=O)c1sccc1-n1cccc1	none
